This is one part of a sample in which hits are shown more often than they occur.
WNV NS2B-NS3 inh: inhibitors of WNV NS2B-NS3 protease, primary screen, biochemical, fluorogenic substrate. Genome polyprotein (West Nile virus), P06935. fluorogenic substrate Ex360/Em465; active compounds read low. z-score (no concentration beside the values). 65,000 tested, 0.18% active. AID 577, 2007; in the data active = z-score below about -3
D1 allo mod: D1 CRE-luciferase signal change, two-sided – cell-based, HEK293 D1, dopamine EC30, D1 allosteric modulator project, primary screen. D(1A) dopamine receptor (Homo sapiens), P21728. dopamine EC30 potentiation; actives deviate in either direction. B-score at 10 µM. 58,000 tested, 5.9% active;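 active = luminescence count or its row- and column-corrected plate score outside the 99.7% band of the plate's sample wells, on either side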
hDAT+cocaine: changed hDAT dopamine uptake under cocaine IC80, either direction, primary screen, cocaine antagonist project, cell-based, LLC-PK1 hDAT, [14C]-dopamine uptake, MLSMR. AID 449768, 2010. LLC-PK1 hDAT cells, [14C]-dopamine uptake with cocaine IC80; actives deviate in either direction. B-score at 10 µM. Sodium-dependent dopamine transporter (Homo sapiens), Q01959. 110,000 tested, 1.3% active;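 active = Z score or B-score, a plate-position-corrected score, falls beyond the plate's 99.7% confidence bounds, in either direction; inactive = both scores lie inside the 99.7% bounds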;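 also: scored against the spread of the other compound wells on the same plate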
Target sequence (Q01959 whole entry, looked up): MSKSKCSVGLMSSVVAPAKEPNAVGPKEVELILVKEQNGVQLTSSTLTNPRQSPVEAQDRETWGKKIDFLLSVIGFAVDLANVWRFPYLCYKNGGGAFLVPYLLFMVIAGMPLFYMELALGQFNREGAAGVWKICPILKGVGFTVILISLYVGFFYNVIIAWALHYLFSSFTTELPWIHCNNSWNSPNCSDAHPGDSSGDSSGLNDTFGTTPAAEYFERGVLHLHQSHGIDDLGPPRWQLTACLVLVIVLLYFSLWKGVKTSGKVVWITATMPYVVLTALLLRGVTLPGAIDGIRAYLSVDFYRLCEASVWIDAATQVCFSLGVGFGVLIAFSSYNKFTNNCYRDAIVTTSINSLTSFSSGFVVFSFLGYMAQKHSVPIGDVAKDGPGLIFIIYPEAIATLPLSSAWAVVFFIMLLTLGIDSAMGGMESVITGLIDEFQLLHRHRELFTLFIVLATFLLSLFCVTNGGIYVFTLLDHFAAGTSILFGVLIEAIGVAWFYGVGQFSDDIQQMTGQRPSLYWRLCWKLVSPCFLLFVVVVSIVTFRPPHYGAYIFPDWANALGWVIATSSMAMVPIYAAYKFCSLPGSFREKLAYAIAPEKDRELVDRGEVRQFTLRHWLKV
AP ELISA ortho: alternative complement pathway inhibitors, primary screen, biochemical, ELISA, human serum, orthogonally pooled compounds; 62,000 tested, 0.08% active; inhibition, % at 5 µM; LPS-coated ELISA, C3 deposition; tested in compound mixtures;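 active = inhibition above 30% in each of the two pooled mixtures holding the compound, so the lower value exceeds 30%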;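 also: 0% = serum in Mg-EGTA without compound and 100% = EDTA serum blank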
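Test system: human serum alternative complement pathway, C3 deposition on LPS-coated wells; also added: Plate-bound LPS; doses: 5 µM per compound in ten-compound mixtures; schedule: 1 h at 37 °C; detection: Anti-C3 ELISA, OD 450 nm; evaluation: percent inhibition of C3 deposition onto LPS; repeats: two pool placements per compound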
* hit, by the source's call; / = no result given.

SMILES | WNV NS2B-NS3 inh | D1 allo mod | hDAT+cocaine | AP ELISA ortho
O=C(/C=C\Nc1ccccn1)c1ccccc1 | -1.3 | -6.9* | 0.201 | 6.4
Cc1nc(CCNC(=O)c2cccs2)cs1 | 0.13 | 0.37 | 0.504 | /
CCNC(=O)N(C(=O)NCC)n1c(C)nnc1C | -0.68 | 0.527 | -0.621 | 10.4
Cc1ccc(C2CC(c3ccco3)n3nc(N)nc3N2)cc1 (stereo unspecified) | 0.95 | / | 0.0683 | 20.4
CSCC[C@H](NC(=O)OC(C)(C)C)c1nnc(SCC(N)=O)o1 | -0.26 | -2.17* | -0.317 | -0.4
C/C(CC(=O)Nc1ccccn1)=N\NC(=O)C(=O)Nc1ccccc1C | / | / | 3.23* | /
Cc1ccc(/C(N)=N/OC(=O)C23CC4CC(CC(C4)C2)C3)cc1 | / | / | -7.1* | /
Cn1nnc(NCc2cc(Br)ccc2OCc2cccs2)n1 | -1.48 | 0.295 | 9.76* | 16.8
CCOC(=O)C1CCCN(C(=O)CSc2nccn2C)C1 (stereo unspecified) | -0.33 | / | -3.03* | 10.3
O=C(c1ccco1)N1CCN(c2cc(C(F)(F)F)nc3ncnn23)CC1 | 0.4 | 0.0196 | -0.304 | -6.0
CCOc1ccc(S(=O)(=O)N2c3ccccc3CC2C)cc1 (stereo unspecified) | / | / | -2.72* | /
CC(C)CCNC(=O)COc1ccc2c(c1)C(=O)CC(C)(C)O2 | / | / | 0.0147 | /
CCOC(=O)c1ccc(Nc2ncnc3nc[nH]c23)cc1 | -0.97 | -5.87* | -0.0904 | -0.8
Cc1nc(Cc2nnc(SCc3nc(N)nc(Nc4ccccc4C)n3)o2)cs1 | -0.8 | 0.703 | 0.198 | 19.3
O=C(NC1CCCCC1)c1nn2c(C(F)(F)F)cc(-c3ccco3)nc2c1Br | -0.09 | 0.833 | 0.17 | 16.5
CCCCc1c(C(=O)O)cc(OC)cc1C(=O)O | 0.33 | 0.454 | 0.122 | -18.4
O=C(Nc1ccc2c(c1)OCO2)Nc1ccc(Cl)cc1Cl | / | / | -0.617 | /
O=C(N/N=C/c1ccc(Br)cc1)c1ccccc1-n1cccc1 | / | / | -0.218 | /
COCc1c(Br)c(C)[nH]c(=O)c1C#N | / | / | 1.61* | /
CC1(c2nnc(-c3ccc(F)cc3)o2)CC(c2ccc([N+](=O)[O-])cc2)=NO1 (stereo unspecified) | / | / | -0.274 | /
COc1ccc(C[C@H]2CN3C(=NC[C@@H]3C(C)C)N2CCNC(=O)c2ccc(C)c(Br)c2)cc1 | / | / | -3.15* | /
COc1ccc(-c2csc(N3CCOCC3)n2)cc1OC | -0.43 | 12.9* | 0.881 | 9.6
CC(=O)N1CCN(c2ccc(NC(=O)COc3ccc(Cl)cc3Cl)cc2)CC1 | 0.91 | -0.462 | 0.511 | -15.7
CN(C(=O)c1cnc(N2CCN(c3ncccn3)CC2)c2ccccc12)c1ccc(Cl)cc1 | -0.95 | -0.625 | 0.843 | 8.8
COc1ccccc1NC(=O)CN1C(=O)C2(OCCCO2)c2ccccc21 | 0.27 | -2.64* | -0.128 | -5.6
SMILES | WNV NS2B-NS3 inh | D1 allo mod | hDAT+cocaine | AP ELISA ortho
COc1cccc(C(=O)Nc2nc(-c3ccc(S(=O)(=O)N4CCOCC4)cc3)cs2)c1 | 0.12 | -3.29* | 0.677 | 1.3
Cn1c2c(c(=O)n(C)c1=O)C(C(F)(F)F)(C(F)(F)F)N=C(c1ccc(Cl)cc1)N2 | / | / | -3.08* | /
COc1ccc(CCNC(=O)COc2ccc(S(=O)(=O)N3CCOCC3)cc2)cc1OC | 0.16 | 2.37 | 0.394 | 9.0
Cc1cc(C)n2nc(S(=O)(=O)NC3CCCCC3)nc2n1 | 1.79 | -0.222 | -0.794 | 18.8
Nc1nc(N2CCOCC2)nc(N(c2ccccc2)c2ccccc2)n1 | 0.36 | 1.11 | 1.76 | 16.5
COc1ccc(Cl)cc1C(=O)Nc1ccccc1N1CCN(C)CC1 | 0.42 | -3.2 | 3.49* | 14.1
COCCCn1c(SCc2ccccc2)nc2cc(OC)c(OC)cc2c1=N | / | / | 8.21* | /
O=C(NC1=NCCS1)C1COc2ccccc2O1 (stereo unspecified) | 0.63 | -5.42* | -0.348 | -7.0
COc1ccc2nc(NC(=O)C3COc4ccccc4O3)sc2c1 (stereo unspecified) | 0.99 | -4.78* | -0.522 | 14.9
C/C(=N\NC(=O)c1ccccc1O)C1C(=O)c2ccccc2C1=O | / | / | -3.74* | /
CCCN1Cc2cccc(C(=O)Nc3ccc(OC)c(OC)c3)c2C1=O | 1.23 | 3.8* | / | 8.9
Cc1cc(C)cc(C(=O)/C=C2\NC(=O)CS2)c1 | -0.75 | -1.83* | -0.619 | 8.1
COC(=O)c1[nH]c2ccc(Cl)cc2c1NC(=O)CN1CCc2cc(OC)c(OC)cc2C1 | -0.27 | -0.012 | 2.37 | 9.0
COc1ccccc1OCC(O)Cn1c(=N)n(Cc2ccccc2)c2ccccc21 (stereo unspecified) | 0.76 | -4.73* | 1.4 | /
CCOc1ccc(NC(=O)CN2C(=O)C3CC=CCC3C2=O)cc1 (stereo unspecified) | -0.92 | 0.23 | 0.95 | -7.0
O=C(NCCCn1ccnc1)c1ccc(Br)c(S(=O)(=O)N2CCOCC2)c1 | / | / | -8.36* | /
CCn1c2ccccc2c2nc3cc(OC)c(OC)cc3nc21 | -0.73 | -0.0112 | 0.686 | 13.6
CN(C)c1ccc(NC(=S)c2ccccn2)cc1 | -0.49 | -6.2* | / | 12.7
N=c1c(S(=O)(=O)c2ccccc2)cc2c(=O)n3ccccc3nc2n1CCN1CCOCC1 | 0.53 | -0.0759 | / | 12.9
CCOC(=O)c1nc(NCc2cccnc2)c2ccccc2n1 | 2.12 | 2.71* | -0.45 | 2.7
COc1ccc2[nH]c(C)c(C(=O)CN3CCOCC3)c2c1 | -0.44 | / | -2.97* | /
Cc1ccccc1OCC(=O)Nc1ccc(N2CCN(S(C)(=O)=O)CC2)cc1 | 0.32 | 0.477 | -8.1* | -15.1
CCN(CC)S(=O)(=O)c1cccc(C(=O)NC(C(=O)Nc2nnc(C)s2)C(C)C)c1 (stereo unspecified) | / | / | 0.866 | /
CCOC(=O)C1CCCN(C(=O)COc2ccccc2O)C1 (stereo unspecified) | / | / | -0.771 | /
c1ccc(-c2cn3c4c(sc3n2)CCCC4)cc1 | 1.13 | -9.94* | 0.725 | 0.9
SMILES | WNV NS2B-NS3 inh | D1 allo mod | hDAT+cocaine | AP ELISA ortho
Cc1ccc2c(c1)C1CN(C)CCC1N2C(=O)Nc1ccc(Cl)cc1 (stereo unspecified) | -0.71 | -4.22* | 1.48 | 15.7
O=C(/C=C/Nc1ccccc1Br)c1ccccn1 | 1.91 | -8.13* | 0.0119 | 10.0
c1ccc(-n2ncc3c(NCc4cccnc4)ncnc32)cc1 | -0.66 | / | 2.56* | 4.2
CC1=C(C#N)C(Nc2ccc(Cl)cn2)(C(F)(F)F)C(=O)N1 (stereo unspecified) | / | / | -1.32 | /
S=C(c1ccc2c(c1)OCO2)N1CCCC1 | -1.53 | 0.282 | -1.15 | 24.2
CC1CCCC(C)N1C(=O)CSc1nnnn1Cc1ccccc1 (stereo unspecified) | 0.98 | 6.06* | 1.01 | -1.0
Cn1c(=O)c2cc(S(=O)(=O)NC(Cc3ccccc3)C(=O)NCc3ccco3)ccc2n(C)c1=O (stereo unspecified) | -0.1 | 0.0412 | -0.613 | 8.7
COC(=O)c1cc(CSc2nnc(-c3ccccc3)c(-c3ccccc3)n2)oc1C | -0.09 | -0.205 | 1.05 | 9.2
c1ccc(-n2ncc3c(NCc4cccs4)ncnc32)cc1 | 0.93 | -2.74 | 1.08 | 2.8
CCC(=O)Nc1c(-c2ccc(OC)cc2)c(=O)c2ccccc2n1C | -1.52 | 0.471 | -9.12* | 1.2
